In ChEMBL document CHEMBL1132230, “1-(1,2,5-Thiadiazol-4-yl)-4-azatricyclo[2.2.1.0(2,6)]heptanes as new potent muscarinic M1 agonists: structure-activity relationship for 3-aryl-2-propyn-1-yloxy and 3-aryl-2-propyn-1-ylthio derivatives” (J Med Chem, 1999):

Assays:
[1] = target: T1, Muscarinic acetylcholine receptor M2 (Rattus norvegicus, UniProt P10980); experiment: Inhibition of [3H]- Oxo-M binding at Muscarinic acetylcholine receptor M2 in rat brain membranes.; format: cell membranes
T1 sequence (P10980 whole entry): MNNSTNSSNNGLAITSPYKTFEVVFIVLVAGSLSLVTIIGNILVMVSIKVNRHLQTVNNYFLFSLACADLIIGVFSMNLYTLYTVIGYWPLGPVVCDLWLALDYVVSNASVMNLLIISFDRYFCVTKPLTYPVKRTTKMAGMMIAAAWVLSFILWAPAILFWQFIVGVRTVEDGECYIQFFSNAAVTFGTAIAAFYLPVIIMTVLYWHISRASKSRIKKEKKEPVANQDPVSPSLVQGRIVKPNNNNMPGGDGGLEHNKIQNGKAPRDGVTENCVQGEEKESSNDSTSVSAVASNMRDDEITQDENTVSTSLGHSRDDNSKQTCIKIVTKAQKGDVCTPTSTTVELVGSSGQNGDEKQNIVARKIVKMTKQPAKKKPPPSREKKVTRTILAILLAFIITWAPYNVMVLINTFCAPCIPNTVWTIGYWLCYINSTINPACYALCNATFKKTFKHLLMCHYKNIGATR
Outline: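 Rat cortex homogenized in 20 mM HEPES pH 7.4 and centrifuged at 40000g. Membranes incubated 60 min at room temperature with 1 nM (final) [³H]oxotremorine-M and compound. Separated on PEI-soaked GF/C filters and counted by scintillation. Nonspecific binding defined with 10 μM arecoline. Value reported as IC50.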

[2] = target: T2, Muscarinic acetylcholine receptor M1 (Homo sapiens, UniProt P11229); experiment: (§1) Compound was tested for its ability to stimulate phosphoinositol (PI) hydrolysis in the mouse fibroblast cell line A9L-M1 expressing Muscarinic acetylcholine receptor M1 (100 uM concentration); format: functional, cell-based
T2 sequence (P11229 whole entry): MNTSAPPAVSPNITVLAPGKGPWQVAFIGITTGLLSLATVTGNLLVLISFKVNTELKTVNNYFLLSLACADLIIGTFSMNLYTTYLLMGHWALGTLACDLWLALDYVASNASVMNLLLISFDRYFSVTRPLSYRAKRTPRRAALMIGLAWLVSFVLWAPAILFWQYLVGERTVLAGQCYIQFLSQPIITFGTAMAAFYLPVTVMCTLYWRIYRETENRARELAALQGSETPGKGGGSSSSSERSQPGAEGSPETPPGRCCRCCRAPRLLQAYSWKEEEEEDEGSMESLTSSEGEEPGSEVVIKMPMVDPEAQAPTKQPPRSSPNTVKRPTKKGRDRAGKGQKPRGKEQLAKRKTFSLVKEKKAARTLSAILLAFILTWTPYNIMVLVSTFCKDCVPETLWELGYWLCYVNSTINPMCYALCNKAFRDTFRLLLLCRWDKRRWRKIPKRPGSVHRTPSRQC
Outline: (§2)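 A9L mouse fibroblasts stably expressing M1, grown to confluence in DMEM/10% FCS with 1.3 μCi/mL [³H]inositol for 48 h, detached with trypsin and resuspended in HEPES/LiCl buffer (LiCl 10 mM, pH 7.4). Cells incubated 45 min at 37 °C with compound up to 100 μM. Total [³H]inositol phosphates separated by ion exchange and counted.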

[3] = target: T3, Muscarinic acetylcholine receptor M1 (Homo sapiens) (UniProt P11229); experiment: as §1; format: functional, cell-based; outline: as §2
T3 sequence (whole entry): T2 sequence (P11229 whole entry)

[4] = target: T4, Muscarinic acetylcholine receptor M2 (Homo sapiens, UniProt P08172); experiment: Compound was tested for its potency at M-2 receptor by inhibiting forskolin induced c-AMP formation in CHO-M2 cells human M2 receptor; format: functional, cell-based
T4 sequence (P08172 whole entry): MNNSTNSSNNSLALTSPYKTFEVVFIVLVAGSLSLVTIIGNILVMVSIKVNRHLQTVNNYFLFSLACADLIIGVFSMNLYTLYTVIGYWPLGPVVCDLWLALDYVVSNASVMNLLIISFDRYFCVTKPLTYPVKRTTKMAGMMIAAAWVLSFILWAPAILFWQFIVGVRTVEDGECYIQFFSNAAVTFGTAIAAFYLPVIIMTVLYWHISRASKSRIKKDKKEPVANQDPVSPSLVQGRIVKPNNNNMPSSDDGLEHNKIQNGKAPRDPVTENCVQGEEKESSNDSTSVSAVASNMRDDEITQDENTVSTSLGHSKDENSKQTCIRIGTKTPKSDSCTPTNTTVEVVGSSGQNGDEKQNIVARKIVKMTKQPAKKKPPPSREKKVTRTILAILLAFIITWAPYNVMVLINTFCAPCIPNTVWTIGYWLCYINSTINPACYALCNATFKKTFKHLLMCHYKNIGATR
Outline: (§3)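 CHO cells transfected with human M2 receptor plasmid and cultured with atropine and methotrexate; atropine withdrawn overnight. Cells detached with PBS/1 mM EDTA, then preincubated 30 min at 0 °C in DMEM/20 mM HEPES pH 7.4 with 0.5 mM IBMX. Compound added and 10 μM forskolin (final) started a 10 min, 37 °C incubation, stopped with ice-cold ethanol. cAMP measured by radioimmunoassay.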

[5] = Ratio of EC50(CHO-M2) and EC50(A9L-M1); format: functional
Outline: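 Ratio of EC50 for inhibition of forskolin-stimulated cAMP in human-M2 CHO cells to EC50 for PI hydrolysis in A9L-M1 cells, both measured in this work.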

[6] = target: T2, Muscarinic acetylcholine receptor M1; experiment: Stimulation of phosphoinositol hydrolysis in the mouse fibroblast cell line A9L-M1 expressing Muscarinic acetylcholine receptor M1.; format: functional, cell-based
[7] = target: T5, Muscarinic acetylcholine receptor M2 (Homo sapiens) (UniProt P08172); experiment: Inhibition of forskolin induced c-AMP formation in CHO-M2 cells expressing human M2 receptor.; format: functional, cell-based; outline: as §3
T5 sequence (whole entry): T4 sequence (P08172 whole entry)

[8] = target: T4, Muscarinic acetylcholine receptor M2; experiment: Compound was tested for its potency towards Muscarinic acetylcholine receptor M2 by inhibiting forskolin induced c-AMP formation in CHO-M2 cells; format: functional, cell-based
Outline: (§4)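 Human M2 receptor plasmid transfected into CHO cells […], cultured in DMEM/10% FBS with 1 μM atropine and 1 μM methotrexate; atropine-free medium overnight before assay. Cells detached with PBS + 1 mM EDTA, washed into DMEM + 20 mM HEPES pH 7.4 + 0.5 mM IBMX, preincubated 30 min at 0 °C. Forskolin 10 μM final, 10 min at 37 °C; ethanol stop; cAMP by radioimmunoassay.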

[9] = target: T1, Muscarinic acetylcholine receptor M2; experiment: In vitro Muscarinic acetylcholine receptor M2 binding was evaluated in rat brain membranes by using [3H]- Oxo-M; format: cell membranes
Outline: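 Rat cortex homogenized in 20 mM Hepes pH 7.4 and spun 10 min at 40000g; pellet resuspended and incubated with [3H]oxotremorine-M (1 nM final) plus test drug for 60 min at room temperature. Bound and free separated by vacuum filtration on PEI-presoaked GF/C filters, then scintillation counting.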

[10] = target: T5, Muscarinic acetylcholine receptor M2 (Homo sapiens); experiment: Compound was tested for its potency towards Muscarinic acetylcholine receptor M2 by inhibiting forskolin induced c-AMP formation in CHO-M2 cells expressing human Muscarinic acetylcholine receptor M2 receptor; format: functional, cell-based; outline: as §3
[11] = target: T5, Muscarinic acetylcholine receptor M2 (Homo sapiens); experiment: Compound was tested for its potency at Muscarinic acetylcholine receptor M2 by inhibiting forskolin induced c-AMP formation in CHO-M2 cells expressing human M2 receptor; format: functional, cell-based; outline: as §4

Row | IC50 [1] [nM] | EC50 [2] [nM] | Max [3] [%] | EC50 [4] [nM] | EC50 [6] [nM] | Max [7] [%] | EC50 [8] [µM] | Max [10] [%] | Max [11] [%] | SMILES | Ratio [5] | IC50 [9] [nM]
1 | 1690 |  |  |  | 1200 | 23 |  |  |  | Clc1cc(Cl)cc(C#CCOc2nsnc2C23CN4CC2C3C4)c1 |  | 
2 |  |  |  |  |  |  |  | 100 |  | C[N+](C)(C)CCOC(N)=O |  | 
3 | 20 |  |  | 83 | 4.5 | 88 |  |  |  | Fc1ccc(C#CCSc2nsnc2C23CN4CC2C3C4)cc1 | 18 | 
4 | 27 |  |  | 853 | 61.9 | 106 |  |  |  | C(#Cc1ccccc1)CSc1nsnc1C12CN3CC1C2C3 | 14 | 
5 | 30 |  |  | 2690 | 20.2 | 68 |  |  |  | Fc1cc(F)cc(C#CCOc2nsnc2C23CN4CC2C3C4)c1 | 133 | 
6 | 142 |  |  | 763 | 46 | 90 |  |  |  | Fc1cc(Cl)cc(C#CCSc2nsnc2C23CN4CC2C3C4)c1 | 17 | 
7 | 49 |  |  | 673 | 9 | 96 |  |  |  | Clc1cccc(C#CCSc2nsnc2C23CN4CC2C3C4)c1 | 74 | 
8 | 63 |  |  | 1210 |  | 102 |  |  |  | Clc1ccc(C#CCOc2nsnc2C23CN4CC2C3C4)cc1 |  | 

The remaining lines, values behind:

Row | SMILES | IC50 [1] [nM] | EC50 [2] [nM] | Max [3] [%] | EC50 [4] [nM] | EC50 [6] [nM] | Max [7] [%] | EC50 [8] [µM] | Max [10] [%] | Max [11] [%] | Ratio [5] | IC50 [9] [nM]
9 | Fc1cccc(C#CCOc2nsnc2C23CN4CC2C3C4)c1 | 21 | 4.9 | 91 | 683 |  |  |  |  |  | 139 | 
10 | COc1cccc(C#CCO/N=C2\CN3CCC2C3)c1 (stereo not given) |  |  |  |  | 7120 |  | 26.7 | 89 |  | 4 | 150
11 | Fc1cc(F)cc(C#CCSc2nsnc2C23CN4CC2C3C4)c1 | 28 |  |  | 1660 | 7.6 | 79 |  |  |  | 218 | 
12 | CCCCCCOc1nsnc1C1=CCCN(C)C1 [XANOMELINE] |  |  |  |  |  |  |  | 82 |  |  | 16
13 | Clc1cc(Cl)cc(C#CCSc2nsnc2C23CN4CC2C3C4)c1 | 788 |  |  | 528 | 1810 | 84 |  |  |  | 0.3 | 
14 | Clc1cccc(C#CCOc2nsnc2C23CN4CC2C3C4)c1 | 47 |  |  | 2280 | 10.5 | 101 |  |  |  | 217 | 
15 | Fc1cc(Cl)cc(C#CCOc2nsnc2C23CN4CC2C3C4)c1 | 92 |  |  | 1480 | 110 | 76 |  |  |  | 13 | 
16 | Fc1ccc(C#CCOc2nsnc2C23CN4CC2C3C4)cc1 | 10 |  |  | 791 | 71 | 109 |  |  |  | 11 | 
17 | Fc1cccc(C#CCSc2nsnc2C23CN4CC2C3C4)c1 | 26 |  |  | 904 | 2.5 | 106 |  |  |  | 362 | 
18 | C(#Cc1ccccc1)COc1nsnc1C12CN3CC1C2C3 | 16 |  |  |  |  |  |  |  | 99 | 11 | 
19 | CN1CCC=C(c2nsnc2OCC#Cc2ccccc2)C1 | 14 |  |  |  |  | 115 |  |  |  | 2 | 
20 | Clc1ccc(C#CCSc2nsnc2C23CN4CC2C3C4)cc1 | 242 |  |  | 80 | 107 | 76 |  |  |  | 1 | 
